The text below walks through data of ChEMBL document CHEMBL1140317, “Novel alpha-amino-3-hydroxy-5-methyl-4-isoxazole propionate (AMPA) receptor antagonists of 2,3-benzodiazepine type: chemical synthesis, in vitro characterization, and in vivo prevention of acute neurodegeneration” (J Med Chem, 2005).

pIC50: −log10 of the molar value.

Data set [1] addresses Glutamate receptor ionotropic, AMPA (Rattus norvegicus, UniProt P19490+P19491+P19492+P19493). The data set is described as follows: In vitro inhibition of AMPA receptor mediated currents in primary cultured rat fetal hippocampal neurons. Type of data set: tissue-based, Hippocampus. In outline: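 Whole-cell patch clamp at −60 mV on hippocampal neurons from E19 Wistar rat fetuses, cultured 6–14 days (cytosine-arabinoside from day 6). Inward currents were evoked by bath-perfused kainate in pH 7.4 HEPES medium with CsCl pipet solution. Antagonist was bath-applied after 90 s preincubation in 0.3% DMSO final. Currents were normalized to the no-antagonist value, 5–6 cells per point, and the logistic fit gave IC50.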

The test system of data set [2] is Mus musculus. Put plainly: Effect on brain lesion measured 24 hour after permanent MCA occlusion in mice upon four i.p. doses of 10 mg/kg (n=10). The data set is classed as functional. The conditions noted are these: route intraperitoneal. Put shortly: (§1)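 Male NMRI mice (23–30 g) under Avertin anesthesia (240 mg/kg ip), rectal temperature held at 37 ± 0.5 °C during surgery, underwent permanent MCA occlusion. Four ip injections in 10% cremophor EL were given 1 h before and 0, 1 and 2 h after occlusion. At 24 h, infarct volume was measured by TTC staining (Cavalieri principle). Results are mean ± SD versus vehicle, ANOVA with Dunnett test.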

For data set [3], the system named is Rattus norvegicus. The data set is described as follows: Effect on total cerebral infarct volume measured 24 hour after permanent MCA occlusion in rat upon four i.p. doses of 3 mg/kg (n=12). The data set is classed as functional. The note with it: route intraperitoneal. Put shortly: (§2)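 Male Fischer-344 rats with permanent MCA occlusion received four ip injections in 10% cremophor EL at 1, 2, 3 and 4 h after occlusion. Total infarct volume (cortex and striatum) was measured 24 h after occlusion by TTC staining with Cavalieri volume calculation. Results are mean ± SD versus vehicle group, ANOVA followed by Dunnett test.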

Data set [4] concerns Rattus norvegicus. Put plainly: Effect on total cerebral infarct volume measured 24 hour after permanent MCA occlusion in rat upon four i.p. doses of 10 mg/kg (n=15). The data set is classed as functional. The conditions noted are these: route intraperitoneal. Put shortly:
as §2

Data set [5] concerns Rattus norvegicus. The data set is described as follows: Effect on total cerebral infarct volume measured 24 hour after permanent MCA occlusion in rat upon four i.p. doses of 30 mg/kg (n=10). Type of data set: functional. The note with it: route intraperitoneal. Put shortly: as §2
Data set [6] can be described thus: Volume of distribution was measured. Type of data set: ADME, organism-based. The note with it: in vivo; read-out: Volume of distribution. Put shortly: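 Rats were given 2.5 mg/kg iv. Plasma was sampled at nine time points from 5 min to 7 h, precipitated with acetonitrile (1:5) and quantified by LC/MS/MS against matrix calibration curves with an internal standard, C18 column, water/acetonitrile with 0.1% acetic acid gradient. Volume of distribution was calculated from the concentration–time data.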

Data set [7] concerns Rattus norvegicus. Put plainly: Half life was measured after iv injection in rats. The conditions noted are these: in vivo.
In data set [8] the test system is Rattus norvegicus. Put plainly: Plasma clearance was measured after iv injection in rats.
For data set [9], the system named is Rattus norvegicus. The data set is described as follows: Effect on total cerebral infarct volume measured 24 hour after permanent MCA occlusion in rat at a dose of 3 mg/kg (n=6). The data set is classed as functional. In outline: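 Male Fischer-344 rats underwent permanent MCA occlusion and received a single ip dose in physiological saline (0.9% NaCl) immediately after occlusion. Rectal temperature was held at 37 ± 0.5 °C during surgery. At 24 h, under Nembutal, brains were TTC-stained and infarct areas measured, with volume by Cavalieri principle. Mean ± SD; ANOVA with Dunnett's test versus vehicle.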

In data set [10] the test system is Mus musculus. Put plainly: Effect on brain lesion measured 24 hour after permanent MCA occlusion in mice upon three i.p. doses of 30 mg/kg (n=12). Type of data set: functional. The conditions noted are these: route intraperitoneal. Put shortly:
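Reference paradigm in male NMRI mice with permanent MCA occlusion, anesthetized with Avertin (240 mg/kg ip). Three ip injections of 30 mg/kg in physiological saline at 60, 70 and 85 min after occlusion (table footnote says 80 min). Infarct volume was measured at 24 h by TTC staining and Cavalieri calculation. Results are mean ± SD versus saline vehicle, ANOVA/Dunnett.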

Data set [11] relates to Mus musculus. The data set is described as follows: Effect on brain lesion measured 24 hr after permanent MCA occlusion in mice upon four i.p. doses of 30 mg/kg (n=8). The conditions noted are these: route intraperitoneal. The data set is classed as functional. Put shortly: as §1
Data set [12] concerns Mus musculus. The data set is described as follows: Effect on brain lesion measured 24 hour after permanent MCA occlusion in mice upon four i.p. doses of 10 mg/kg (n=9). Type of data set: functional. The note with it: route intraperitoneal. In outline: as §1

In [1], `Cc1nc2n(c1C)N=C(c1ccc(Cl)cc1)c1cc3c(cc1C2)OCO3` showed a pIC50 of 5.00.
Still for that read-out and setting: the result for `CC1=NN=C(c2ccc(N)cc2)c2cc3c(cc2C1)OCO3` [GYKI-52466] reads 5.05.
`Cc1nc2n(c1C)N=C(c1ccccc1)c1cc3c(cc1C2)OCO3` came in with a Brain lesion in data set [2] of 17.1 mm³. Also, the Total infarct volume in data set [3] came to 138 mm³; in data set [4] it was 142 mm³; in [5], 132 mm³. In data set [1], the negative-log IC50 (pIC50) is 5.47. The Vd in [6] is 2.7 L/kg. This compound had a half-life in data set [7] of 1.2 h. Further, the clearance in data set [8] is 3.24 L/h/kg.
The compound `C[C@]12N[C@H](Cc3ccccc31)c1ccccc12` [DIZOCILPINE] registered a Total infarct volume in [9] of 118 mm.
`Clc1nc2n(c1Cl)N=C(c1ccccc1)c1cc3c(cc1C2)OCO3` gave a pIC50 in data set [1] of under 5.00.
On to `NS(=O)(=O)c1cccc2c1c([N+](=O)[O-])cc1nc(O)c(O)nc12` [NBQX], for which the Brain lesion in data set [10] amounted to 18.4 mm³.
With `c1ccc(C2=Nn3ccnc3Cc3cc4c(cc32)OCO4)cc1`, the pIC50 in data set [1] is 5.19.
Take `Cc1c(CO)nc2n1N=C(c1ccccc1)c1cc3c(cc1C2)OCO3`: the Brain lesion in data set [11] came out at 23 mm³; in data set [12], 20.6 mm³. The same compound had a negative logarithm of the IC50 (pIC50) in data set [1] of 5.34.
Consider `Cc1nc2n(c1C)N=C(c1ccc(F)cc1)c1cc3c(cc1C2)OCO3`, for which the negative logarithm of the IC50 (pIC50) in data set [1] was 5.00.
Take `Brc1nc2n(c1Br)N=C(c1ccccc1)c1cc3c(cc1C2)OCO3`: the pIC50 in data set [1] was under 5.00.

A word on the pIC50: it is the IC50 on a negative log10 scale, so that one unit is a factor of ten. The low end stands for a large IC50, the high end for a small IC50. The term half-life denotes how long it takes for the measured level to halve. Lower therefore signals rapid decline. One may read the clearance as the rate of elimination divided by the concentration. The low end stands for inefficient removal, the high end for efficient removal.
